In the assay the target is T1, NAD-dependent protein deacetylase sirtuin-3, mitochondrial (Homo sapiens, UniProt Q9NTG7).
T1 sequence (Q9NTG7 whole entry): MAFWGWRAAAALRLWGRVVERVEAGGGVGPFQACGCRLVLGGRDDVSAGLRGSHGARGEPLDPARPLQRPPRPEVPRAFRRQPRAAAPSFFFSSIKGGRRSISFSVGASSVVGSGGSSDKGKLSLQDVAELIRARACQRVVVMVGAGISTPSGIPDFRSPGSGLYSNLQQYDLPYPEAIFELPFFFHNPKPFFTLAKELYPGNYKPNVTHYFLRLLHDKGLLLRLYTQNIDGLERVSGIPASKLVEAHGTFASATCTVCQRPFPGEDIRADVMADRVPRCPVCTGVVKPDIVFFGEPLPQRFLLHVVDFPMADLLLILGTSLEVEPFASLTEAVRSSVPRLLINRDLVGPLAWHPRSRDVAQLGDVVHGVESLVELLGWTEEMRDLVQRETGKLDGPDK
Briefly: Activation of N-terminal his-tagged human SIRT3 (114 to 380 residues) expressed in Escherichia coli in presence of NAD+ by Mass spectrometry assay. In short, it runs like this: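 Mass-spectrometric deacetylation assay using coupled-assay components (1.5 µM Sirt3, 50 µM peptide, 100 µM NAD+, compound 100 µM) in 50 mM Na-phosphate pH 7.8 plus 0.05 µg/µL PNCA to remove nicotinamide; product and substrate peptides quantified.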

The text below walks through data of BindingDB's records for PubMed 36228194 (University of Bayreuth, 2022).

As to `CCOC(=O)C1=CN(C(=O)c2cc(OC)c(OC)c(OC)c2)C=C(C(=O)OCC)C1c1ccccc1`, the EC50 worked out at 100 µM.
